Assay results from ChEMBL document CHEMBL3259554, “Discovery, synthesis, and optimization of antimalarial 4(1H)-quinolone-3-diarylethers” (J Med Chem, 2014).
Active and inactive are the calls of the source. No cut-off for these calls is given here.

Legend:
HepG2 = test: Cytotoxicity against human HepG2 cells after 24 hrs incubation by Alamar Blue assay; assay type: cell-based; settings: HepG2, 24 h
Summary of the method: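 HepG2 cells grown in RPMI-1640 with 10% FBS and seeded at 2 × 10⁴ cells/well, attached overnight. Drug serially diluted from 10 mM DMSO stocks to 2.5 nM–10 μM and incubated 24–36 h. Medium then replaced and cells kept a further 24 h. Resazurin added (final 10 μM) for 3 h, fluorescence read at ex 560/em 590 nm. Run in triplicate; IC50 by nonlinear logistic regression.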

[1] = Antimalarial activity against multidrug-resistant Plasmodium falciparum Dd2 MRA-156 infected in human red blood cells assessed as suppression of parasitemia after 72 hrs by SYBR Green I-based fluorescence method; assay type: functional
Summary of the method: (§1)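 Asynchronous parasites in human erythrocytes, RPMI-1640 with HEPES, hypoxanthine, glucose, glutamine, 0.5% Albumax II; 2% hematocrit, 0.2% initial parasitemia. Triplicate 2-fold dilutions from 1 μM (lower start if needed), 72 h at 37 °C under 5% O2/5% CO2/90% N2. SYBR Green I dye-detergent added, 1 h dark at room temperature, fluorescence read. EC50 averaged over at least three determinations.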

Plasmodium falciparum [2] = test: Antimalarial activity against atovaquone-resistant clinical isolate Plasmodium falciparum TM90-C2B infected in human red blood cells assessed as suppression of parasitemia after 72 hrs by SYBR Green I-based fluorescence method; assay type: functional, organism-based; summary of the method: as §1
Plasmodium yoelii [3] = test: Antimalarial activity against Plasmodium yoelii MR4 MRA-428 infected in mouse CF1 assessed as dose required to achieve cure measured as 30 days survival administered through oral gavage once daily for 4 days; assay type: functional
Summary of the method: (§2)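 P. yoelii-infected mice, randomly grouped in fours; dosing began day after inoculation (day 1), once daily by oral gavage in PEG-400 for four successive days; initial doses 0.1, 0.3, 1.0, 3.0, 10 mg/kg/day, range adjusted as needed. Day-5 Giemsa-smear parasitemia vs drug-free controls; ED50 derived graphically. Cure = parasite free 30 days after last dose; cure dose termed non-recrudescence dose.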

Plasmodium falciparum [4] = test: Antimalarial activity against chloroquine-sensitive Plasmodium falciparum D6 MRA-285 infected in human red blood cells assessed as suppression of parasitemia after 72 hrs by SYBR Green I-based fluorescence method; assay type: functional, organism-based; settings: D6 MRA-285, 72 h; summary of the method: as §1
Plasmodium yoelii [5] = test: Antimalarial activity against Plasmodium yoelii MR4 MRA-428 infected in mouse CF1 assessed as reduction on parasite burden administered through oral gavage once daily for 4 days; assay type: functional; summary of the method: as §2
Plasmodium yoelii [6] = test: Antimalarial activity against Plasmodium yoelii MR4 MRA-428 infected in mouse CF1 assessed as reduction on parasite burden at 64 mg/kg administered through oral gavage once daily for 4 days; assay type: functional, organism-based; set-up: dose 64 mg/kg
Summary of the method: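 P. yoelii model in mice, randomized into groups of four. Oral gavage in PEG-400 once daily for four successive days, starting the day after inoculation. Giemsa-stained blood smears read microscopically on day 5. Parasite burden compared with drug-free controls. Animals parasite free 30 days after the last dose counted as cured.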

[7] = Inhibition of human cytochrome bc1 complex derived from HEK293 cell mitochondria using 50 uM decylubiquinol as substrate
Summary of the method: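 Mitochondria isolated from HEK-293 cells by Dounce homogenization and differential centrifugation, dispersed in 2 mg/mL dodecyl maltoside for 45 min on ice, then clarified. Baseline-subtracted initial rates expressed as a fraction of uninhibited control.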

Liver microsome [8] = test: Metabolic stability in rat liver microsomes; assay type: ADME
Summary of the method: (§3)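 Compound at 1 μM incubated at 37 °C with liver microsomes (0.4 mg protein/mL) in 0.1 M phosphate pH 7.4. Started with an NADPH-regenerating system plus MgCl₂ and quenched with cold acetonitrile at time points up to 60 min. Parent loss followed by LC-MS and fitted to first-order decay to give half-life and intrinsic clearance. E_H used liver blood flow of 20.7 (human) or 55.2 (rat) mL/min/kg.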

Liver microsome [9] = test: Metabolic stability in human liver microsomes; assay type: ADME; summary of the method: as §3
[10] = Inhibition of cytochrome bc1 complex isolated from trophozoite stage Plasmodium falciparum
Summary of the method: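 P. falciparum mitochondrial preparation assayed for cytochrome c reductase at 35 °C in a stirred cuvette. Buffer: 100 μM decylubiquinol, 100 μM horse heart cytochrome c, 0.1 mg/mL dodecyl maltoside, 60 mM HEPES pH 7.4, 10 mM malonate, 1.0 mM EDTA, 2.0 mM KCN. Baseline subtracted from the initial rate; activity expressed as a fraction of uninhibited control.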

[11] = Selectivity ratio of IC50 for human cytochrome bc1 complex to EC50 for Plasmodium falciparum cytochrome bc1 complex

SMILES | IC50 (HepG2) [nM] | EC50 [1] [nM] | EC50 (Plasmodium falciparum [2]) [nM] | NRD (Plasmodium yoelii [3]) | EC50 (Plasmodium falciparum [4]) [nM] | ED50 (Plasmodium yoelii [5]; MR4 MRA-428, po, 96 h) [mg/kg/day] | Activity (Plasmodium yoelii [6]) | IC50 [7] [nM] | Stability (Liver microsome [8]) | Stability (Liver microsome [9]) | IC50 [10] [nM] | EC50 [10] [nM] | ED90 (Plasmodium yoelii [5]; MR4 MRA-428, po, 96 h) [mg/kg/day] | Ratio IC50/EC50 [11] | ED50 (Plasmodium yoelii [5])
COc1cc2[nH]c(C)c(-c3ccc(Oc4ccc(C(F)(F)F)cc4)cc3)c(=O)c2cc1Cl | > 10000 | 0.3 | 0.05 | 1 mg/kg/day | 0.3 | 0.03 |  |  |  |  |  |  |  |  | 
CCN(CC)CCCC(C)Nc1ccnc2cc(Cl)ccc12 (stereo unspecified) [CHLOROQUINE] |  |  |  | >64 mg/kg/day |  | 2.2 | inactive |  |  |  |  |  |  |  | 
COc1cc2[nH]c(C)c(-c3ccc(Oc4ccc(OC(F)(F)F)cc4)cn3)c(=O)c2cc1Cl | > 10000 | 0.5 | 0.2 | >3 mg/kg/day | 0.4 | < 1 |  |  |  |  |  |  |  |  | 
COc1cc2[nH]c(C)c(-c3ccc(Oc4ccc(OC(F)(F)F)cc4)nc3)c(=O)c2cc1Cl | > 10000 | 0.2 | 0.4 | >3 mg/kg/day | 0.3 | 0.3 |  |  |  |  |  |  |  |  | 
Cc1[nH]c2ccc(F)cc2c(=O)c1-c1ccc(Oc2ccc(OC(F)(F)F)cc2)cc1 | > 10000 | 2.4 | 1.7 | 3 mg/kg/day | 1.5 | 0.1 |  | > 10000 | Stable | Stable |  |  |  |  | 
COc1cc2[nH]c(C)c(-c3ccc(Oc4ccc(Cl)cc4)cc3)c(=O)c2cc1Cl | > 10000 | 1.8 | 1.2 | >0.3 mg/kg/day | 1.9 | 0.05 |  |  |  |  |  |  |  |  | 
COc1cc2[nH]c(C)c(-c3ccc(Oc4ccc(OC(F)(F)F)cc4)cc3)c(=O)c2cc1F | > 10000 | 1.4 | 0.5 |  | 1.4 | 0.05 |  | > 10000 | Stable | Stable |  |  |  |  | 
COc1cc2[nH]c(C)c(-c3ccc(Oc4ccc(F)cc4)cc3)c(=O)c2cc1Cl | > 10000 | 3.8 |  | >3 mg/kg/day | 0.8 | < 1 |  |  |  |  |  |  |  |  | 
Cc1[nH]c2ccc(Cl)cc2c(=O)c1-c1ccc(Oc2ccc(OC(F)(F)F)cc2)cc1 | > 10000 | 5.6 | 2.3 | >3 mg/kg/day | 3.2 | 0.2 |  | > 10000 | Stable | Stable |  |  |  |  | 
O=C1C(O)=C([C@H]2CC[C@H](c3ccc(Cl)cc3)CC2)C(=O)c2ccccc21 [ATOVAQUONE] | > 10000 | 0.1 | 7700 |  | 0.1 |  |  | 410 |  |  | 2 |  |  |  | 
COc1cc2[nH]c(C)c(-c3ccc(Oc4ccc(OC(F)(F)F)c(F)c4)cc3)c(=O)c2cc1Cl | > 10000 | 12 | 5.8 |  | 12 |  |  |  |  |  |  |  |  |  | 
COc1cc2[nH]c(C)c(-c3ccc(Oc4cccc(OC(F)(F)F)c4)cc3)c(=O)c2cc1Cl | > 10000 | 0.03 | < 0.03 | >3 mg/kg/day | 0.03 | > 3 |  |  |  |  |  |  |  |  | 
COc1cc2[nH]c(C)c(-c3ccc(Oc4ccc(F)c(OC(F)(F)F)c4)cc3)c(=O)c2cc1Cl | > 10000 | 0.5 | 0.3 | >3 mg/kg/day | 0.4 | 0.06 |  |  |  |  |  |  |  |  | 
Cc1[nH]c2ccc(Cl)cc2c(=O)c1-c1ccc(Oc2ccc(OC(F)(F)F)cc2)nc1 | > 10000 | 6.1 | 1.5 |  | 3.6 |  |  |  |  |  |  |  |  |  | 
COc1cc2[nH]c(C)c(-c3cnc(Oc4ccc(OC(F)(F)F)cc4)nc3)c(=O)c2cc1Cl | > 10000 | > 2500 | > 2500 |  | > 2500 |  |  |  |  |  |  |  |  |  | 
COc1cc2[nH]c(C)c(-c3ccc(Oc4ccc(C(F)(F)F)cn4)cc3)c(=O)c2cc1Cl | > 10000 | 6.8 | 4.1 |  | 8.1 |  |  |  |  |  |  |  |  |  | 
Cc1[nH]c2ccc(F)cc2c(=O)c1-c1ccc(Oc2ccc(OC(F)(F)F)cc2)nc1 | > 10000 | 13 | 11 |  | 13 |  |  |  |  |  |  |  |  |  | 
CCCCCCCc1c(C)[nH]c2cc(OC)c(Cl)cc2c1=O |  | 2.3 | 0.8 |  | 1.4 |  |  | > 10000 |  |  |  |  |  |  | 
COc1ccc2c(=O)c(-c3ccc(Oc4ccc(OC(F)(F)F)cc4)cc3)c(C)[nH]c2c1 | > 10000 | 3.4 | 2.3 |  | 1.7 |  |  | > 10000 | Unstable | Unstable |  |  |  |  | 
Cc1[nH]c2ccccc2c(=O)c1-c1ccc(Oc2ccc(OC(F)(F)F)cc2)nc1 | > 10000 | 5.8 | 4.3 |  | 3 |  |  |  |  |  |  |  |  |  | 
Cc1[nH]c2ccccc2c(=O)c1-c1ccc(Oc2ccccc2)cc1 | > 10000 | 12 | 7.2 |  | 8.4 |  |  |  |  |  |  |  |  |  | 
COc1cc2[nH]c(C)c(-c3ccc(Oc4ccccc4)cc3)c(=O)c2cc1F | > 10000 | 43 | 8.5 |  | 40 |  |  |  |  |  |  |  |  |  | 
Cc1[nH]c2ccccc2c(=O)c1-c1ccc(Oc2ccc(OC(F)(F)F)cc2)cc1 | > 10000 | 5.9 | 7.5 | 3 mg/kg/day | 4.1 | 0.1 |  | 1900 |  |  | 8.9 |  |  |  | 
COc1cc2[nH]c(C)c(-c3ccc(Oc4ccc(OC(F)(F)F)cc4)cc3)c(=O)c2cc1Cl | > 10000 | 2.5 | 1.4 | 0.3 mg/kg/day | 2.2 | 0.02 |  | > 10000 | Stable | Stable |  | 0.56 | 0.06 | > 20000 | 
CCCCCCCc1c(C)nc2cc(OC)ccc2c1O | > 10000 | 3.1 | 11 | inactive | 3.8 |  |  | > 10000 |  |  |  |  |  |  | inactive
